Measured values: ChEMBL document CHEMBL1148754, “4- and 5-aroylindoles as novel classes of potent antitubulin agents” (J Med Chem, 2007)

What was measured:
Tubulin (Homo sapiens) = Tubulin (Homo sapiens) (UniProt P68371+Q9H4B7+P0DPH7+P68366+Q13509+Q71U36+P04350+Q3ZCM7+P07437+P68363+Q9BQE3+Q6PEY2+Q13885+Q9BVA1+Q9BUF5); assay: Displacement of [3H]colchicine from tubulin at 5 uM; type: protein-complex assay
MKN-45 = assay: Growth inhibition of human MKN45 cells after 72 hrs by methylene blue dye assay; type: functional, cell-based; conditions: MKN-45, 72 h
Outline: (§1)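 Antiproliferative screen in human cancer lines: KB (oral epidermoid carcinoma), HT29 (colorectal carcinoma), H460 (non-small cell lung carcinoma), TSGH and MKN45 (stomach carcinoma), plus KB-VIN10, an MDR-positive line overexpressing P-gp 170/MDR. Potency is reported as IC50.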

NCI-H460 = assay: Growth inhibition of human H460 cells after 72 hrs by methylene blue dye assay; type: functional, cell-based; conditions: NCI-H460, 72 h; outline: as §1
HT-29 = assay: Growth inhibition of human HT29 cells after 72 hrs by methylene blue dye assay; type: functional, cell-based; conditions: HT-29, 72 h; outline: as §1
[1] = Growth inhibition of human KB-vin10 cells after 72 hrs by methylene blue dye assay; type: functional; conditions: KB-VIN10, 72 h; outline: as §1
Tubulin = assay: Inhibition of tubulin polymerization in presence of microtubule associated proteins after 30 mins; type: protein-complex assay, Homo sapiens
TSGH = assay: Growth inhibition of human TSGH cells after 72 hrs by methylene blue dye assay; type: functional, cell-based; outline: as §1
KB = assay: Growth inhibition of human KB cells after 72 hrs by methylene blue dye assay; type: functional, cell-based; outline: as §1

| Activity (Tubulin (Homo sapiens)) [%] | IC50 (MKN-45) [nM] | IC50 (NCI-H460) [nM] | IC50 (HT-29) [nM] | IC50 (Tubulin) [nM] | IC50 (KB) [nM] | Structure (SMILES) | IC50 [1] [nM] | IC50 (TSGH) [nM] |
| --- | --- | --- | --- | --- | --- | --- | --- | --- |
| 78 | 33 | 39 | 34 | 1800 | 39 | COc1cc(C(=O)c2ccc3c(ccn3CO)c2)cc(OC)c1OC | 35 | 43 |
| – | 210 | 295 | 250 | – | 310 | COc1cc(C(=O)c2cccc3cc[nH]c23)cc(OC)c1OC | 284 | 310 |
| 71 | 88 | 112 | 100 | 2200 | 104 | COc1cc(C(=O)c2ccc3[nH]ccc3c2)cc(OC)c1OC | 111 | 103 |
| – | 396 | 530 | 460 | – | 520 | COc1cc(C(=O)c2ccc3c(ccn3CC(=O)O)c2)cc(OC)c1OC | 476 | 548 |
| 84 | 11.2 | 14.1 | 10.5 | 1100 | 13.6 | COc1cc(C(=O)c2ccc3c(ccn3C)c2)cc(OC)c1OC | 12.5 | 13.4 |
| – | > 10000 | > 10000 | > 10000 | – | > 10000 | COc1cc(C(=O)c2ccc3c(ccn3CCC(=O)O)c2)cc(OC)c1OC | > 10000 | > 10000 |
| – | 680 | 2000 | 1800 | – | 1900 | CCCn1ccc2cc(C(=O)c3cc(OC)c(OC)c(OC)c3)ccc21 | 2100 | 1500 |
| – | 480 | 520 | 330 | – | 510 | COc1cc(C(=O)c2ccc3cc[nH]c3c2)cc(OC)c1OC | 452 | 430 |
| – | 5200 | > 10000 | 9600 | – | > 10000 | COc1cc(C(=O)n2ccc3ccccc32)cc(OC)c1OC | > 10000 | 8400 |
| 74 | 49.1 | 53.8 | 46.4 | 2000 | 50.7 | COc1cc(C(=O)c2cccc3[nH]ccc23)cc(OC)c1OC | 51.4 | 54.4 |
| 81 | 31 | 38 | 32 | 1200 | 36 | CCn1ccc2cc(C(=O)c3cc(OC)c(OC)c(OC)c3)ccc21 | 40 | 41 |
| 89 | – | – | – | – | – | COc1ccc(/C=C\c2cc(OC)c(OC)c(OC)c2)cc1O | – | – |
| – | 2900 | 5100 | 4600 | – | 5200 | COc1cc(C(=O)c2ccc3c(ccn3CCN(C)C)c2)cc(OC)c1OC | 4900 | 4900 |
| – | 470 | 1600 | 1200 | – | 1800 | COc1cc(C(=O)c2ccc3c(ccn3C(C)C)c2)cc(OC)c1OC | 1600 | 1100 |
| 75 | 21.6 | 28.8 | 22.4 | 1900 | 22.1 | COc1cc(C(=O)c2cccc3c2ccn3C)cc(OC)c1OC | 26.1 | 26.9 |
| – | 980 | 1700 | 1000 | – | 1600 | COc1cc(C(=O)c2c[nH]c3ccccc23)cc(OC)c1OC | 1500 | 1100 |
| – | 1500 | 2100 | 1700 | – | 2900 | COc1cc(C(=O)c2cc3ccccc3[nH]2)cc(OC)c1OC | 2800 | 1800 |

| Structure (SMILES) | Activity (Tubulin (Homo sapiens)) [%] | IC50 (MKN-45) [nM] | IC50 (NCI-H460) [nM] | IC50 (HT-29) [nM] | IC50 (Tubulin) [nM] | IC50 (KB) [nM] | IC50 [1] [nM] | IC50 (TSGH) [nM] |
| --- | --- | --- | --- | --- | --- | --- | --- | --- |
| COc1cc2c(c(OC)c1OC)-c1ccc(OC)c(=O)cc1[C@@H](NC(C)=O)CC2 [COLCHICINE] | – | 13 | 19 | – | – | – | 120 | – |
